Experimental data from the EternaBench riboswitch data.

Tests used:
MS2 coat protein [1] = experiment: apparent Kd, MS2 coat protein; higher = weaker binding; RNA-MaP array; theophylline 2 mM where present
Method in brief: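 The titrant was SNAP-549-labelled MS2 coat protein, run from 0.7 or 1.5 nM in doubling steps to 3 µM. It was applied to designs transcribed by stalled E. coli RNA polymerase on Illumina sequencing-chip clusters, without ligand first and then with constant ligand, in 100 mM Tris-HCl pH 7.5, 80 mM KCl, 4 mM MgCl2, BSA, DTT, yeast tRNA and Tween-20. The apparent Kd is the median of filtered per-cluster binding-curve fits, with green signal normalised to red-channel RNA signal and control-cluster median Fmax.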

MS2 coat protein [2] = experiment: apparent Kd, MS2 coat protein; higher = weaker binding; RNA-MaP array
Method in brief: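 Fluorescently labeled MS2 coat protein, from 1.5 nM to 3 μM, was incubated at room temperature with designed RNAs transcribed on an Illumina sequencing chip from sequenced DNA templates. Times ran from 0.8–1.5 h at the lowest concentrations to 10–20 min at the highest, in Tris-HCl pH 7.5 buffer with KCl, MgCl2, BSA, DTT, tRNA and Tween20, with or without input ligand. Each apparent Kd is the median of per-cluster binding-curve fits, and designs with fewer than 10 measured clusters were excluded.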

[3] = designed as: ON switch for theophylline, no ligand
[4] = designed as: OFF switch for theophylline, no ligand
[5] = ligand present: theophylline, designed as: OFF switch for theophylline
[6] = designed as: OFF switch for flavin mononucleotide, no ligand
[7] = ligand present: flavin mononucleotide, designed as: OFF switch for flavin mononucleotide
[8] = designed as: ON switch for flavin mononucleotide, no ligand
[9] = ligand present: flavin mononucleotide, designed as: ON switch for flavin mononucleotide

AUCGUACCUGAGGAUACCAGCAUGUGAUCAUAACAUGAGGAUCACCCAUGUAAUCAGUGAUGCCCUUGGCAGCUUGGUCGGUACA
apparent Kd (MS2 coat protein [1]; [3]): 51.6 nM | apparent Kd (MS2 coat protein [1]; ligand present: theophylline, designed as: ON switch for theophylline): 26.4 nM

UGACAUUGCUCAGAUACCAGACAUGAGGAUCACCCAUGUACCAAGAAAGUACAAUAAAAUGUCCCUUGGCAGCUGAGCAAUGUCU
apparent Kd (MS2 coat protein [1]; [4]): 66.8 nM | apparent Kd (MS2 coat protein [1]; [5]): 487 nM

AUAACAUGAGGAUCACCCAUGUAAGCAGAUACCAGCUAGGAAACUAGCCCUUGGCAGCUGCAAUCAUGGGUGUGGUAUCUGCUAA
apparent Kd (MS2 coat protein [1]; [4]): 28.2 nM | apparent Kd (MS2 coat protein [1]; [5]): 39.7 nM

CGCAACCCUAAGGGAUUGUGGUUAUUAGAUACCAGUAUGAUGCAAUACCCUUGGCAGCUAAUACAUGAGGAUCACCCAUGUUGCG
apparent Kd (MS2 coat protein [1]; [5]): 59.5 nM

AGCGACAUGCGUGAUACCAGCUACAUGAGGAUCACCCAUGUAAGUAGGAAACUACUGUGUAGCCCUUGGCAGCACAAUGCAUGUC
apparent Kd (MS2 coat protein [1]; [4]): 19.8 nM | apparent Kd (MS2 coat protein [1]; [5]): 43.5 nM

GAGCUGAUGUAGAGCGAAUAUUCGAGAGAUACCAGUACAGAAAUGUACCCUUGGCAGCUCAACUUUACAUGAGGAUCACCCAUGU
apparent Kd (MS2 coat protein [1]; [4]): 13.7 nM | apparent Kd (MS2 coat protein [1]; [5]): 25 nM

UUCUACAUGAGGAUCACCCAUGUAAACGAUACCAGACGAGUAUUAGUCCCUUGGCAGCGUAGAGUGUCGUUUAUAGUAGGAUACC
apparent Kd (MS2 coat protein [1]; [3]): 22.7 nM

GACAGGAAAGGAUAUACAAAAUAGAUCAAACGCACACAAAGACAUGAGGAUCACCCAUGUAGAAGGUACUGACA
apparent Kd (MS2 coat protein [2]; [6]): 11.3 nM | apparent Kd (MS2 coat protein [2]; [7]): 9.76 nM

UGGAGAUAGACGGCCGCCACUAACAUGAGGAUCACCCAUGUCGUCACGAAUGGAUGGCCCUAGAAUAGGACCGGGUCCGGAUUCA
apparent Kd (MS2 coat protein [2]; designed as: OFF switch for tryptophan, no ligand): 33.6 nM | apparent Kd (MS2 coat protein [2]; ligand present: tryptophan, designed as: OFF switch for tryptophan): 34.8 nM

UCAAGUGAACCAUGGAAACAUUCAAUAGAUACCAGCAUUAAAACCUGCCCUUGGCAGCUAUGAACAUGAGGAUCACCCAUGUGAA
apparent Kd (MS2 coat protein [2]; [4]): 18.5 nM | apparent Kd (MS2 coat protein [2]; [5]): 71.4 nM

AGCGACAUGAGGAUCACCCAUGUACAUUCCCGAGGACCGGUACGGCCGCCACUCGAUGGAAGUGGUAGCAGCUUGGAUGGGCCUA
apparent Kd (MS2 coat protein [2]; designed as: ON switch for tryptophan, no ligand): 15.7 nM | apparent Kd (MS2 coat protein [2]; ligand present: tryptophan, designed as: ON switch for tryptophan): 26.7 nM

AUAAAAGACAUGAGGAUCACCCAUGUAGCUCCUCGGUCUUCGAGAAGGUUCUUGCCCAGAGCGUGAAAGGAUAUCGCAUAUAUC
apparent Kd (MS2 coat protein [2]; [6]): 353 nM | apparent Kd (MS2 coat protein [2]; [7]): 448 nM

ACCAUCACAUGAGGAUCACCCAUGUAAAUAACUACAUAGACGGAGGAUAUCACAAUAACAGCGAAAGAGAAGGCCGGUGUAAAA
apparent Kd (MS2 coat protein [2]; [8]): 11.5 nM | apparent Kd (MS2 coat protein [2]; [9]): 8.1 nM

GUGAGACAUGAGGAUCACCCAUGUUAGGAUAUUAAACUGGUUUAGUCUGUGACCGACGUAAGAAGGAACUUGAU
apparent Kd (MS2 coat protein [2]; [6]): 13.1 nM | apparent Kd (MS2 coat protein [2]; [7]): 11.7 nM

GAUGGUGUCAAGGAUAUUCCUAGCGGCUCGUUCGAAGAAGGUGAUACAUGAGGAUCACCCAUGUCCCUCCAUUU
apparent Kd (MS2 coat protein [2]; [6]): 18.2 nM | apparent Kd (MS2 coat protein [2]; [7]): 16.9 nM

UGUUGGGAAACAGGAUAUGAGCUUAAAGCACAAGGGAUUCGCACAUGAGGAUCACCCAUGUAACGUCAGAAGGGUUUGUUUGUA
apparent Kd (MS2 coat protein [2]; [6]): 51.2 nM | apparent Kd (MS2 coat protein [2]; [7]): 42.2 nM

UAAAGGUUCCAGAAGGCCACGACUCGAUCCUGUGGAGGAUAUGGGACAUGAGGAUCACCCAUGUCUGGUGGAUUACAUCCCACA
apparent Kd (MS2 coat protein [2]; [8]): 20.4 nM | apparent Kd (MS2 coat protein [2]; [9]): 32.2 nM

UCAGGACAUGAGGAUCACCCAUGUUGUCAAACCAAAGGAUAUAGGCUGAUCGAAAGAGAACUAGAAGGUUGCGAUU
apparent Kd (MS2 coat protein [2]; [8]): 20.1 nM | apparent Kd (MS2 coat protein [2]; [9]): 15.6 nM

AAAAUAGCAGGAUAUACAUGAGGAUCACCCAUGUCAAGACAGCACGGUGCAAGGUAGGGUAGAAGGGCUAAUUG
apparent Kd (MS2 coat protein [2]; [6]): 22.8 nM | apparent Kd (MS2 coat protein [2]; [7]): 30.1 nM

ACCCUGUGAGGAUAUUAUUAGCUCGGCCAUAAUAAGGAUAGUAAGAAGGCACAUGAGGAUCACCCAUGUAUCCU
apparent Kd (MS2 coat protein [2]; [6]): 21.8 nM | apparent Kd (MS2 coat protein [2]; [7]): 19.2 nM

AUACGGCGGUAAAAUCAGAGAGUAAAAGAUACCAGCAAUAAUAAAUGCCCUUGGCAGCUUCUGACAUGAGGAUCACCCAUGUAAA
apparent Kd (MS2 coat protein [2]; [4]): 15.3 nM | apparent Kd (MS2 coat protein [2]; [5]): 29.1 nM

UCGACAUGAGGAUCACCCAUGUGCCUCGGAUGUCGUUAGAGUGAGGAUAUGUCACACCAAAACGUACAGAAGGCACUUAUUAGA
apparent Kd (MS2 coat protein [2]; [6]): 296 nM | apparent Kd (MS2 coat protein [2]; [7]): 267 nM

CAUGGAUAAGGAUAUACAUGAGGAUCACCCAUGUAUAGAAGGAUACAAAGAUAAGAAUGUAGAAGGUAUUGGUU
apparent Kd (MS2 coat protein [2]; [6]): 9.75 nM | apparent Kd (MS2 coat protein [2]; [7]): 8.44 nM

UCCAGCAACGAGAAGGUACACAUGAGGAUCACCCAUGUCCGUUGACCGUCUCCAUGGGCGAUGGGUAAGGAUAUCGGGCAGAUG
apparent Kd (MS2 coat protein [2]; [8]): 68.9 nM | apparent Kd (MS2 coat protein [2]; [9]): 49.4 nM

UGGCCGUAGAAGAAGGAGGACACCGUUUUGUCACGGACAUGAGGAUCACCCAUGUAGAUAAUUGCCUAGGAUAUUCGCUCAUUU
apparent Kd (MS2 coat protein [2]; [8]): 15.9 nM | apparent Kd (MS2 coat protein [2]; [9]): 7.52 nM

GAAUUUCGGAAGAAGGGACUCGAUCAGUUCAGGUCAGGAUAUUCACAUGAGGAUCACCCAUGUCCAUCAGCAUGACGUUUCCAC
apparent Kd (MS2 coat protein [2]; [6]): 10.9 nM | apparent Kd (MS2 coat protein [2]; [7]): 14.7 nM
